57 molecules from the M2OR odorant receptor database can be followed below.

Common to all, as to conditions: stereoisomer not certain
For assay [1], the target named is T1, OR51B5 (Homo sapiens) (UniProt Q9H339).
T1 sequence (whole entry): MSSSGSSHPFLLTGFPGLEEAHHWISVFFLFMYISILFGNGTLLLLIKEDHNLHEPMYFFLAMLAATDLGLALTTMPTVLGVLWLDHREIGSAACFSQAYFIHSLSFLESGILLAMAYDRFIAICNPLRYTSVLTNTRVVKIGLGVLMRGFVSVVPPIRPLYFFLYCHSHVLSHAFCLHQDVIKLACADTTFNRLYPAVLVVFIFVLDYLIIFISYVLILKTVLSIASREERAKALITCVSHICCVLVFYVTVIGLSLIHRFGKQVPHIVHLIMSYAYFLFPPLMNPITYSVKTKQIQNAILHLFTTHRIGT
In short, it runs like this: (§1)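 Transient luciferase assays in mammalian cell lines were common, though methods varied by source. The values come from published papers and their supplementary material, with extra details from the original authors when needed. Responsive refers to a measured signal the original authors judged statistically different from baseline, and non-responsive (inactive) to the remainder.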

Assay [2] addresses T2, OR51E1 (Homo sapiens) (UniProt Q8TCB6).
T2 sequence (whole entry): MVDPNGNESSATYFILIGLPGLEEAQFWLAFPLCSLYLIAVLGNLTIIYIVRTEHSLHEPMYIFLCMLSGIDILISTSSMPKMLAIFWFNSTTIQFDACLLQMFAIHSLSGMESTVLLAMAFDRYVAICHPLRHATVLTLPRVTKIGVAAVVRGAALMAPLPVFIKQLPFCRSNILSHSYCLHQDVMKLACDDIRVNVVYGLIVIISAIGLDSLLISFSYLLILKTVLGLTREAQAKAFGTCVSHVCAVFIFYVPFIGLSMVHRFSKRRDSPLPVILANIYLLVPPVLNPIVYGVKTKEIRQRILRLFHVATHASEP
In short, it runs like this: as §1

Assay [3] deals with T3, OR51E2 (Homo sapiens) (UniProt Q9H255).
T3 sequence (whole entry): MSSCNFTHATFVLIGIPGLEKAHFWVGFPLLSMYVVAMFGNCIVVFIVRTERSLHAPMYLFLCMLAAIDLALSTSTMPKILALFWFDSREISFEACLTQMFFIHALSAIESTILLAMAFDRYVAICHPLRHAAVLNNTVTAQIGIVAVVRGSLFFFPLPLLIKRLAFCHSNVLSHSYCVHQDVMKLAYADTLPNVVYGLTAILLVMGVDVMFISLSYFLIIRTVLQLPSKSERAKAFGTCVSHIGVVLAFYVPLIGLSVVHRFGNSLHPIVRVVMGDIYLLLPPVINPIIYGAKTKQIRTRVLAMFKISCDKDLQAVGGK
A digest of the protocol:
as §1
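Note: active if original authors judged signal statistically different from baseline.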

Take `CCC(=O)O`: the “odorant receptor agonist call” value in assay [1] and in assay [2] was “inactive” in each case. Further, the “odorant receptor agonist call” value in assay [3] is “active”. For `CCCCCCCCCCCCCC(=O)OCC`, the “odorant receptor agonist call” value in assay [1] is “inactive”. With `CCCCCCCCCCCCCC(=O)O`, the “odorant receptor agonist call” value in assay [1] and in assay [2] was “inactive” throughout.

With `Cc1cccc(C)c1C`, the “odorant receptor agonist call” value in assay [1] was “inactive”. For the molecule `CCCCCCCC(=O)[O-].[H+]`, the “odorant receptor agonist call” value in assay [1], in assay [2] and in assay [3] was “inactive” each time. With `CCCCCCC(=O)[O-].[H+]`, the “odorant receptor agonist call” value in assay [1], in assay [2] and in assay [3] was “inactive” each time.

With `O=c1ccc2ccccc2o1`, the “odorant receptor agonist call” value in assay [1], in assay [2] and in assay [3] was “inactive” in each case. `O=C([O-])c1ccccc1.[H+]`: the “odorant receptor agonist call” value in assay [2] is “inactive”. Regarding `CCCCCCCCCCCCCCCC(=O)[O-].[H+]`, the “odorant receptor agonist call” value in assay [1] and in assay [2] was “inactive” each time. As to `CCCCCCCCO`, the “odorant receptor agonist call” value in assay [1], in assay [2] and in assay [3] was “inactive” in each case. For the molecule `CCC(C)CC(=O)O` (stereo not drawn), in assay [2], the “odorant receptor agonist call” value is “active”. For the molecule `CCCCOCC(C)O` (stereo not drawn), in assay [1], the “odorant receptor agonist call” value is “inactive”. `CCCCCCCC(=O)OC`: the “odorant receptor agonist call” value in assay [1] was “inactive”. Consider `CCCO`, for which, in assay [1], the “odorant receptor agonist call” value was “inactive”. Consider `CC(C)=CCCC(C)=CCCC(C)=CCO`, for which, in assay [1], the “odorant receptor agonist call” value is “active”. For `CC(=O)OCc1ccccc1`, the “odorant receptor agonist call” value in assay [2] and in assay [3] was “inactive” throughout. As for `COc1ccc2[nH]cc(CCNC(C)=O)c2c1`, in assay [1], the “odorant receptor agonist call” value was “inactive”. In the case of `C=C(C)C1CCC(C)C(=O)C1` (stereo not drawn), the “odorant receptor agonist call” value in assay [2] and in assay [3] was “inactive” each time. `Cc1cnc(C)cn1`: the “odorant receptor agonist call” value in assay [1] is “inactive”.

Regarding `CC(=O)O`, the “odorant receptor agonist call” value in assay [1] was “inactive”. For `O=C([O-])CC(O)(CC(=O)O)C(=O)[O-].[H+].[H+]`, the “odorant receptor agonist call” value in assay [2] was “inactive”. As for `CCCCCCCC(=O)OCC`, the “odorant receptor agonist call” value in assay [1] is “inactive”. In the case of `CCCC(C)C(=O)O` (stereo not drawn), in assay [2], the “odorant receptor agonist call” value is “active”. For the molecule `CCCCOC=O`, the “odorant receptor agonist call” value in assay [2] and in assay [3] was “inactive” in each case. `CC(C)=CCCC(C)CCO` (stereo not drawn): the “odorant receptor agonist call” value in assay [2] and in assay [3] was “inactive” throughout.

Regarding `CC(=O)Oc1ccccc1`, the “odorant receptor agonist call” value in assay [2] and in assay [3] was “inactive” throughout. For the molecule `CCCCCCCCCS`, the “odorant receptor agonist call” value in assay [2] and in assay [3] was “inactive” each time. For the molecule `CCCCCC(=O)CC`, the “odorant receptor agonist call” value in assay [2] and in assay [3] was “inactive” throughout. With `CC12CCC(CC1=O)C2(C)C` (stereo not drawn), the “odorant receptor agonist call” value in assay [2] and in assay [3] was “inactive” throughout. For the molecule `CCC(=O)C(=O)CC`, the “odorant receptor agonist call” value in assay [2] and in assay [3] was “inactive” throughout. For `CCCCOC(=O)C(C)OC(=O)CCC` (stereo not drawn), the “odorant receptor agonist call” value in assay [2] is “active”. Moreover, the “odorant receptor agonist call” value in assay [3] is “inactive”.

As for `CCCCCCCCS`, the “odorant receptor agonist call” value in assay [2] and in assay [3] was “inactive” in each case. As to `CCCCCCCCCC(=O)[O-].[H+]`, the “odorant receptor agonist call” value in assay [2] and in assay [3] was “inactive” each time.

As to `CCCCCCCO`, the “odorant receptor agonist call” value in assay [2] and in assay [3] was “inactive” in each case. Consider `CCCCCC=O`, for which the “odorant receptor agonist call” value in assay [2] and in assay [3] was “inactive” each time. `CCCCC(C)=O`: the “odorant receptor agonist call” value in assay [2] and in assay [3] was “inactive” throughout. As for `CCCCC(=O)O`, the “odorant receptor agonist call” value in assay [3] is “inactive”.

Regarding `CCCCC(=O)CC`, the “odorant receptor agonist call” value in assay [2] and in assay [3] was “inactive” throughout. Consider `CCCCCCOC(C)=O`, for which the “odorant receptor agonist call” value in assay [2] and in assay [3] was “inactive” each time. In the case of `CCCCCCCCCCO`, the “odorant receptor agonist call” value in assay [2] and in assay [3] was “inactive” throughout. With `COc1cc(C(=O)O)ccc1O`, the “odorant receptor agonist call” value in assay [2] and in assay [3] was “inactive” throughout. For the molecule `CCCCCO`, the “odorant receptor agonist call” value in assay [2] and in assay [3] was “inactive” in each case. Consider `CC(=O)C=CC1=C(C)CCCC1(C)C`, for which, in assay [3], the “odorant receptor agonist call” value is “inactive”.

For `CCCC(=O)C(C)=O`, the “odorant receptor agonist call” value in assay [2] and in assay [3] was “inactive” each time.

In the case of `CCCCCCC(C)=O`, the “odorant receptor agonist call” value in assay [2] and in assay [3] was “inactive” throughout.

`CCCCCCCC(C)=O`: the “odorant receptor agonist call” value in assay [2] and in assay [3] was “inactive” in each case.

As for `O=C(c1ccccc1)c1ccccc1`, the “odorant receptor agonist call” value in assay [2] and in assay [3] was “inactive” each time. For `C=CCOC(=O)CCCCCC`, the “odorant receptor agonist call” value in assay [2] and in assay [3] was “inactive” throughout. As for `c1ccccc1`, the “odorant receptor agonist call” value in assay [2] and in assay [3] was “inactive” in each case.

As to `O=C1Cc2ccccc2O1`, the “odorant receptor agonist call” value in assay [2] and in assay [3] was “inactive” in each case.

Regarding `CCCCCOC(=O)CCCCC`, the “odorant receptor agonist call” value in assay [2] and in assay [3] was “inactive” throughout.

As for `CCOC(=O)C(C)C`, the “odorant receptor agonist call” value in assay [2] and in assay [3] was “inactive” throughout. For the molecule `O=C1CCOc2ccccc21`, the “odorant receptor agonist call” value in assay [2] and in assay [3] was “inactive” each time. Regarding `CC(=O)OCC=C(C)C`, the “odorant receptor agonist call” value in assay [2] and in assay [3] was “inactive” each time. On to `CCCC(C)=O`, for which the “odorant receptor agonist call” value in assay [2] and in assay [3] was “inactive” throughout.

With `CCCCCCO`, the “odorant receptor agonist call” value in assay [2] and in assay [3] was “inactive” each time. Turning to `CCC(C(=O)O)c1ccccc1` (stereo not drawn), the “odorant receptor agonist call” value in assay [2] and in assay [3] was “inactive” each time.
